# Screening results (PubChem)
# T cruzi repl: T. cruzi replication inhibition; T. cruzi beta-gal in NIH3T3, luminescence, 90 h; AID 1885; 1.4% of 300,000 active; inhibition, % (test concentration not listed);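 active = mean inhibition across valid replicates above about 55%, limit read from the data; inconclusive = mean below that limit but half or more replicates reach it; inactive = mean below it, under half of replicates reach it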;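 also: signal also drops with host cell toxicity which is not excluded here; 0% = plate median of DMSO wells and 100% = zero luminescence signal; higher percent means less beta-gal luminescence so fewer parasites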
#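 Material: NIH/3T3 host cells with β-galactosidase reporter T. cruzi; Input: 5,000 host fibroblasts per well; Medium: DMEM, 2% fetal bovine serum; Compound: 50 nL DMSO compound solution per well; Schedule: 3 h host attachment, then at least 90 h co-culture; Detection: luminescent β-galactosidase signal after 60 min lysis.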
# Efflux pump mplx: inhibitors of Candida antifungal efflux pumps expressed in yeast | S. cerevisiae Candida pump triplex, Nile Red efflux | inhibition, % at 10 µM | 0.44% of 330,000 active | AID 485275;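 active = plate passing quality check with inhibition over a set limit, or well fluorescence over plate mean plus 4 SD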;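 also: Nile Red retained in pooled yeast measured as flow cytometry median fluorescence; 0% = buffer negative control and 100% = Enniatin B positive control; higher means more Nile Red kept so more efflux inhibition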
# PolyA inh: inhibitors of polyadenylation in S. cerevisiae. S. cerevisiae SKY197-pL101 polyadenylation reporter, beta-gal luminescence; efflux-impaired pdr1/pdr3 knockout yeast; score 100 = 6 SD above DMSO. activity score, % at 12 µM. 0.02% of 300,000 active. AID 1875;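 active = lowest replicate activity score at least 50, where 100 means six control SD above control mean; inconclusive = lowest score under 50 but half or more replicates reach 50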;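 also: yeast exposed to compound for 9 h at 30 °C; higher score means more reporter readthrough which indicates perturbed polyadenylation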
# HDAC3 inhib: blocks human histone deacetylase 3 | O15379 | recombinant HDAC3, fluorogenic peptide/trypsin coupled, fluorescence | inhibition, % at 8.3 µM | 0.15% of 320,000 active; in the data active = inhibition above about 26%, passing the limit was not always enough; inconclusive = no clear call, values can overlap the other calls
# Target sequence (O15379 whole entry, looked up): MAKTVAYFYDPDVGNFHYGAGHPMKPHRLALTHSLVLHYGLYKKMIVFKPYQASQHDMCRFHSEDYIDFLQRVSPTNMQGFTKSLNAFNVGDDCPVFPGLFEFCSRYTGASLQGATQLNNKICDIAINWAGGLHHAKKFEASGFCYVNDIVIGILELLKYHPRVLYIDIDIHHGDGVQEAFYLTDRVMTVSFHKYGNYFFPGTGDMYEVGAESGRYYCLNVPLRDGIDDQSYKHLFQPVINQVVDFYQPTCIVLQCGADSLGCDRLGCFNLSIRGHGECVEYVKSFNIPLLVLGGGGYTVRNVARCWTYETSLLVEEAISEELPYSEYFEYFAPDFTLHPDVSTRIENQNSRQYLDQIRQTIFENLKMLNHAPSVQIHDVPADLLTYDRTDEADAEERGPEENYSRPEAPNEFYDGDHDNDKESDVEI
# AI-2 QS modul: modulates the Vibrio harveyi AI-2 quorum sensing system. Vibrio harveyi JMH597 AI-2 luminescence/OD600 ratio, 9 h; hits give low values; strain lacks LuxN and CqsS sensors; 0 = neutral-control median. activity change, % at 7.5 µM. 0.4% of 300,000 active; in the data active = activity change below about -75%, passing the limit was not always enough; inconclusive = no clear call, values can overlap the other calls;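 also: luminescence divided by OD600 gain over 9 h not by final OD600 alone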
# The depositor's hits bear a star; ? = inconclusive; . = not tested or not shown. In the library only some 2.2% were active in any assay of this set; here they are far more common.
SMILES,T cruzi repl,Efflux pump mplx,PolyA inh,HDAC3 inhib,AI-2 QS modul
CC(=O)N1CCC(C(=O)NCCOc2ccc(C)cc2)CC1,-6,0,2,3,16
CCOC(=O)c1sc(NC(=O)c2ccc(S(=O)(=O)N(C)C)cc2)cc1C,65*,0,4,11,33
Cc1ccc(S(=O)(=O)Nc2cc(Cl)c(O)c3ncccc23)cc1,-10,0,-3,-5,-227*
CN(Cc1nccn1C)C(=O)C1CCC(=O)N(CCc2ccc(Cl)cc2)C1 (stereo not drawn),11,0,-8,-1,16
Cc1ccc(C(=O)N2N=C(c3ccc(Br)cc3)CC2c2ccccc2O)cc1 (stereo not drawn),55*,0,15,-5,9
Cc1ccc(NC(=S)N2CCn3cccc3C2c2cccnc2)cc1 (stereo not drawn),-5,0,-12,-5,-3
Cc1ccc(S(=O)(=O)Nc2ccc(NC(=O)Nc3cccc(C(F)(F)F)c3)cc2)cc1,-3,0,27,31*,40
Cc1ccc(NS(=O)(=O)c2ccc(NC(=O)c3cccc(NC(=O)C(C)C)c3)cc2)cc1,-1,0,-8,-4,20
C/C(=N\Nc1ccc(S(=O)(=O)N2CCCCC2)cn1)c1cccc(Br)c1,.,0,.,10,.
O=C(NC(=S)Nc1ccccc1Br)C1CC1,-14,0,-17,7,-77*
O=[N+]([O-])c1ccc(C2CCCC/C2=N\OCc2cccc(F)c2)c([N+](=O)[O-])c1 (stereo not drawn),62*,0,-33,3,-1
CC(C)Cn1c(N)c(C(=O)COC(=O)c2cc(S(=O)(=O)N3CCOCC3)ccc2Br)c(=O)n(C)c1=O,.,1,.,34*,.
O=C(CCCCn1c(=O)c2ccccc2n(Cc2ccccc2F)c1=O)NC1CCN(Cc2ccccc2)CC1,52,0,15,3,14
O=C(Nc1cc2c3c(c1)C1CCCC1CN3CC1CCCC21)c1ccccc1 (stereo not drawn),60*,0,4,-11,14
O=C(CCc1ccccc1)NNc1cc(N2CCCCC2)nc(N2CCCCC2)n1,57*,0,-7,1,-2
COc1ccc(C2NCCc3c2[nH]c2ccccc32)cc1CN1CCc2cc(OC)c(OC)cc2C1C (stereo not drawn),61*,.,0,.,11
Cc1cc2nc(CCN(Cc3cccnc3)C(=S)Nc3ccc(F)cc3)[nH]c2cc1C,61*,0,14,-4,1
Cc1c(C)n(C)c2ccc(C(=O)NCCCN3CCCC3)cc12,6,0,?,-8,6
CCCNC(=O)C(Cc1ccccc1)NC(=O)c1ccc(-c2ccccc2)cc1 (stereo not drawn),.,0,.,-2,.
CCCCc1ccc(NC(=O)CC(C)=O)cc1,-8,0,10,-3,16
Fc1ccc(-c2nnc(CSc3nnc(-c4cccs4)o3)o2)cc1,-8,0,3,3,22
O=C(N/N=C/c1ccc([N+](=O)[O-])s1)c1ccccc1Br,52,0,-17,4,.
CN(CCOc1ccccc1)C(=O)c1cc([N+](=O)[O-])cc([N+](=O)[O-])c1,64*,0,-22,-5,37
COc1cc(CNCCN2CCOCC2)ccc1OCc1c(Cl)cccc1Cl,49,0,6,0,1
CC(=O)Nc1ccc(Nc2ccc3c4c(cc(=O)n3C)-c3ccccc3C(=O)c24)cc1,56*,0,-27,-1,13
SMILES,T cruzi repl,Efflux pump mplx,PolyA inh,HDAC3 inhib,AI-2 QS modul
CCOP(=O)(OCC)c1ccc2c(c1)C(=O)c1ccccc1CC2,.,0,.,14,.
Cc1ccc(-c2csc(=S)n2CC(=O)OCC(=O)NCc2ccco2)cc1,-2,0,-8,-3,14
CCN(c1ccc2c(c1)OCO2)S(=O)(=O)c1cc(Br)cc2c1N(C(C)=O)CC2,63*,0,-10,-7,-1
O=C(C1CC1)N1CCc2cc(Br)cc(S(=O)(=O)NCc3ccc4c(c3)OCO4)c21,0,0,-7,3,19
O=C(NCc1ccc2c(c1)OCO2)c1cccnc1,-2,0,25,-18,3
COc1ccccc1OCC(=O)N/N=C/C=C/c1ccc([N+](=O)[O-])o1,58*,1,-24,.,-94*
CCS(=O)(=O)N1CCN(S(=O)(=O)c2ccc(S(=O)(=O)NC3CC3)cc2)CC1,-7,0,-2,5,25
Cc1cc(C)c(S(=O)(=O)c2ccc(Cl)cc2)c(Cl)n1,8,0,-7,-1,20
O=C(NCc1cccnc1)c1ccc(-c2cccc(Cl)c2Cl)o1,58*,0,-5,9,0
Cc1ccc2c(c1)N(CC(=O)N1CCCCC1c1cccnc1)C(=O)CO2 (stereo not drawn),61*,0,15,0,18
CC(C)(C)OC(=O)C[C@H]1C/C=C\C[C@@H](CC(=O)NCCO)C(=O)N[C@H](Cc2ccccc2)COC1=O,.,1,.,.,.
O=C(CN1C(=O)NC(c2ccc(F)cc2)C1=O)NC1CCCCC1 (stereo not drawn),.,0,.,1,.
Clc1ccc(SCCCN2CCCCC2)cc1,22,0,-25,.,13
CC(C)COc1ccc(C(=O)Nc2scc(-c3ccc(Cl)cc3Cl)c2C(N)=O)cc1,55*,0,-5,-16,-1
O=C(OCc1ccccc1)c1cn(-c2ccccc2)nc1-c1ccncc1,57*,0,-18,7,-5
COc1ccc(C2C(C#N)=C(N)Oc3c2sc2nc(C)cc(C)c32)cc1 (stereo not drawn),36,0,7,-2,-2
CCN(CC)CCCN(C(=O)c1ccco1)c1nc(-c2ccc(Cl)cc2)cs1,59*,0,-2,4,-4
O=C1N/C(=N\N=C\c2ccccn2)SC1Cc1cccc(SC(F)F)c1 (stereo not drawn),69*,0,-31,1,37
CN=c1scc(-c2ccc(OC)cc2)n1/N=C(\C)c1cccnc1,58*,0,.,7,17
Cc1cccc(NC(=O)CSc2nnc(-c3ccco3)o2)c1C,-4,0,1,1,53
O=C(CCSc1ccccc1)Nc1ccc(S(=O)(=O)Nc2ncccn2)cc1,-16,0,10,6,-79*
COc1ccc(-c2csc(N(CCCN3CCOCC3)C(=O)CCl)n2)cc1,5,0,29,7,17
O=C(CNc1cccc2ccccc12)N/N=C/c1ccc([N+](=O)[O-])o1,83*,0,-28,1,?
S=C(NCCSCc1c(Cl)cccc1Cl)Nc1ccccc1,56*,0,.,-3,20
O=C(NC(=S)NC12CC3CC(CC(C3)C1)C2)c1ccc(F)cc1,.,0,.,-2,.
COc1cc([N+](=O)[O-])c(C(=O)N2CCOCC2)c([N+](=O)[O-])c1,-9,0,11,1,10
O=C(c1cc(-c2ccncc2)nc2ccc(Br)cc12)N1CCN(Cc2ccc3c(c2)OCO3)CC1,79*,0,10,13,-4
